# CHRM5 antagonist – blocks acetylcholine activation of human M5 receptor | P08912 | CHO-hM5 cells, Fluo-8 calcium fluorescence, ACh EC80 | inhibition, % at 3 µM | 360,000 tested, 0.59% active | AID 624040;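 active = inhibition above a per-plate cutoff, the mean of that plate's test compounds plus 3 SD, cut at about 27% in these data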;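 also: 0% = acetylcholine EC80 with DMSO and 100% = DMSO without agonist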
# Target sequence (P08912 whole entry, looked up): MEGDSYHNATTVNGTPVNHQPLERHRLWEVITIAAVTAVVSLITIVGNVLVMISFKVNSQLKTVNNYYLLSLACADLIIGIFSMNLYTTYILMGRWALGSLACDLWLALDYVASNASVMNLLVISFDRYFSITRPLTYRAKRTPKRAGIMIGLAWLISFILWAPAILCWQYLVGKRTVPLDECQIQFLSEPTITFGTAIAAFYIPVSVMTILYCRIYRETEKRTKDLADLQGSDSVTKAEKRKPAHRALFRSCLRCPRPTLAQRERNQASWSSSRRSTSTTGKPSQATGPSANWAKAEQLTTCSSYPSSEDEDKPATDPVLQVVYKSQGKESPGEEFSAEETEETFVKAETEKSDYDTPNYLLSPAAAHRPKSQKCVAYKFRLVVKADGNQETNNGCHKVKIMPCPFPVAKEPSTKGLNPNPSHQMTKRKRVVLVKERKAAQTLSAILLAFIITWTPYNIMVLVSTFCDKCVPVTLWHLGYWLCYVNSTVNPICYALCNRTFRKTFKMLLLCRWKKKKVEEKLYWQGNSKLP
# M4 antag – blocks acetylcholine activation of human M4 receptor; CHO-hM4 cells, ACh EC80, Fluo-8 calcium fluorescence; P08173; AID 624125; 360,000 tested, 0.73% active; inhibition, % at 3 µM;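 active = inhibition above its plate's cutoff, the mean inhibition of sample wells plus 3 SD, cut at about 27% in these data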;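 also: 0% = acetylcholine EC80 with DMSO and 100% = DMSO without agonist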
# CHRM4 agonist – CHRM4 agonism in calcium assay; P08173; CHO-K1 hM4/Gqi5, Fluo-8 calcium fluorescence; vehicle 0%, full acetylcholine response 100%; activation, % at 3 µM; 360,000 tested, 0.14% active;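 active = activation above the run mean over all test wells plus 3 SD, cut at about 32% in these data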;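 also: peak over basal fluorescence ratio per well then scaled between controls; 0% = DMSO wells and 100% = acetylcholine at EC100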
# M5 PAM – positive allosteric modulators of human muscarinic M5 receptor. P08912. CHO-K1 hM5, Fluo-8 calcium, ACh EC20 PAM; 0% = ACh EC20, 100% = ACh EC100. activation, % at 3 µM. 360,000 tested, 0.3% active. AID 624038;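 active = activation above the run cutoff, the mean activation of all test compounds plus 3 SD, cut at about 18% in these data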
#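 Replicates: One well per compound, no replicates | System: Human M5 receptor in CHO-K1 cells | Benchmarks: Low control EC20 acetylcholine (0%), high control EC100 acetylcholine (100%) | Probe or stimulus: Acetylcholine, EC20 level | Times: Fluo-8 loading 80 min at 37 °C plus 30 min room temperature | Signal: Intracellular calcium via Fluo-8 fluorescence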
# M4 PAM – positive allosteric modulators of human muscarinic M4 receptor; P08173; CHO-K1 hM4/Gqi5, Fluo-8 calcium fluorescence, ACh EC20; 0% = ACh EC20, 100% = maximal ACh; activation, % at 3 µM; 360,000 tested, 0.4% active; AID 624126;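 active = activation above its plate's cutoff, the mean activation of sample wells plus 3 SD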
# M5 ag – CHRM5 agonism in calcium assay. P08912. CHO-K1 hM5 cells, Fluo-8 calcium fluorescence; 0% DMSO wells, 100% maximal acetylcholine response. activation, % at 3 µM. 360,000 tested, 0.19% active. AID 624037;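 active = activation above the run's mean over test compounds plus 3 SD, cut at about 23% in these data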;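 also: signal is peak over basal fluorescence ratio across the kinetic read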
# The depositor's hits bear a star. Shown are actives, neighbours in structure and some others; about 1.8% of the full set was active somewhere.
SMILES,CHRM5 antagonist,M4 antag,CHRM4 agonist,M5 PAM,M4 PAM,M5 ag
C[C@H](CO)N1C[C@H](C)[C@@H](CN(C)C(=O)Nc2ccc3c(c2)OCO3)Oc2c(NC(=O)Nc3ccc4c(c3)OCO4)cccc2C1=O,22.7,26.9*,21.4,-24.5,-6.7,2.2
COc1ccccc1OCCNC(=O)CNC(=O)c1ccc(C(C)(C)C)cc1,10.2,-15.6,1.0,5.6,15.9,-3.9
COc1ccc(NC(=O)c2cc(-c3ccccn3)nc3ccccc23)c(OC)c1,27.4*,7.8,15.1,-22.8,-9.7,1.2
CC[n+]1c(/C=C/N(C)c2ccccc2)n(-c2ccccc2)c2ccc(-c3nc4ccccc4s3)cc21,5.9,57.6*,7.1,-25.6,-15.8,-20.7
CC1=C(C(=O)N(C)C)CC(CC(=O)NCc2cccc3ccccc23)C(=O)N1CCC1=CCCCC1 (centres undefined),-2.8,-11.6,2.5,-1.5,6.5,-0.4
CCN(CC)c1ccc(/C=N/NC(=O)c2ccc3c(c2)OCCO3)cc1,27.9*,-5.5,4.0,-10.7,-1.9,-1.6
S=C(NCc1ccc(Cl)cc1)NCc1ccco1,16.5,5.2,0.1,-2.1,-2.1,-4.5
O=C(Nc1ccc(Cl)cc1)Nc1ccc(N2CCCC2)c(S(=O)(=O)Nc2ccccc2Cl)c1,27.4*,16.5,6.1,-15.3,-5.4,-0.7
Cn1cccc1CC(=O)N/N=C\c1c2ccccc2cc2ccccc12,-6.9,-10.6,0.4,0.5,2.9,-1.2
CN(C)S(=O)(=O)c1cccc(NC(=O)c2cc(-c3cccs3)nc3ccccc23)c1,16.8,31.2*,21.5,-18.4,-32.5,4.2
N#Cc1ccccc1OCC(=O)OCC(=O)N1CCCC1,15.9,2.0,-0.5,-5.6,3.6,1.8
CC(OC(=O)C1CCCCC1)C(=O)Nc1ccc(S(N)(=O)=O)cc1 (centres undefined),-11.5,-24.6,0.9,1.1,22.4*,0.0
CC(=O)N1N=C(c2ccc(Cl)cc2)OC1c1ccc(C(C)C)cc1 (centres undefined),-8.1,-15.5,0.6,33.1*,1.7,5.6
CCOc1ccccc1NC(=O)CSc1nncc2ccccc12,0.5,-9.7,4.5,2.0,0.0,0.0
COCCCOc1cc(NCc2ccccc2)c2ncn(C(C)C)c2c1,0.7,-13.3,-0.3,7.1,12.1,1.5
CN(C)CCCNC(=O)N1c2ccccc2Sc2ccccc21,100.1*,96.9*,0.6,-34.1,-16.2,-24.1
Nc1c(C(=O)CSc2nccn2-c2ccc(Cl)cc2)c(=O)[nH]c(=O)n1C1CC1,-1.6,-8.1,0.4,18.5*,7.1,-1.4
CCN1CCN(C(=O)c2cc(COc3ccc4ncccc4c3)on2)CC1,5.1,8.0,12.4,-12.7,0.4,7.7
c1ccc(CNc2nc(NCc3ccccc3)c3sccc3n2)cc1,44.0*,70.9*,88.8*,-21.2,-16.0,31.5*
CC(C)N(C(=O)C(=O)c1cccn1-c1ccccc1C#N)C(C)C,-14.0,1.1,1.2,15.7,17.4*,-1.9
CCOc1cc(/C=C2\SC(=S)N(C(C(=O)O)c3ccccc3)C2=O)ccc1O (centres undefined),14.1,10.4,52.1*,-24.0,-27.8,61.1*
Nc1nc(Nc2ccccc2)sc1C(=O)c1ccccc1,-0.9,-19.0,12.8,8.5,11.9*,33.2*
COc1ccc(OC2CCN(S(=O)(=O)c3ccc(C(C)=O)cc3)CC2)cc1,17.9,8.5,16.9,-12.8,-14.2,3.0
CCCCC[C@H](C)N1C[C@@H](COCc2ccccc2)Oc2cc(N3CCC[C@H]3C(N)=O)ccc2S1(=O)=O,4.8,-14.9,-0.2,2.3,9.7,3.9
Cc1ccc2nc(NC(=O)CSc3nc(=O)n(CCN(C)C)c4c3CCCC4)sc2c1,-1.3,2.8,2.1,4.3,4.8,-4.5
COc1ccc2c(c1)[nH]c1c(N3CCSCC3)ncnc12,5.7,14.2,24.0,-9.9,-13.2,6.0
Cc1ccc(C(=O)NNC(=S)NC(=O)c2ccc(Cl)cc2)cc1,17.8,33.3*,130.9*,-30.1,-17.4,97.9*
CCNc1oc(-c2ccccc2F)nc1S(=O)(=O)c1ccccc1,2.5,-0.7,-0.1,3.9,0.9,-1.5
